Structures are written as SMILES.

In this experiment the target is 5-hydroxytryptamine receptor 6 (Homo sapiens, UniProt P50406). In words: Binding affinity against h5-HT6 receptor transiently expressed in HEK293 cells. The class given is cell-based. The essentials: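 Harvested transfected cells 72 h post-transfection (medium changed at 24 h; dialyzed serum added 24 h later to remove 5-HT), washed in PBS pH 7.40, stored frozen at -80 °C. Competition binding at room temperature, 90 min, in 50 mM Tris-Cl, 10 mM MgCl2, 0.1 mM EDTA pH 7.40 with [3H]LSD 1 nM final; 10 µM clozapine defines nonspecific binding.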
5-hydroxytryptamine receptor 6, sequence (P50406 whole entry): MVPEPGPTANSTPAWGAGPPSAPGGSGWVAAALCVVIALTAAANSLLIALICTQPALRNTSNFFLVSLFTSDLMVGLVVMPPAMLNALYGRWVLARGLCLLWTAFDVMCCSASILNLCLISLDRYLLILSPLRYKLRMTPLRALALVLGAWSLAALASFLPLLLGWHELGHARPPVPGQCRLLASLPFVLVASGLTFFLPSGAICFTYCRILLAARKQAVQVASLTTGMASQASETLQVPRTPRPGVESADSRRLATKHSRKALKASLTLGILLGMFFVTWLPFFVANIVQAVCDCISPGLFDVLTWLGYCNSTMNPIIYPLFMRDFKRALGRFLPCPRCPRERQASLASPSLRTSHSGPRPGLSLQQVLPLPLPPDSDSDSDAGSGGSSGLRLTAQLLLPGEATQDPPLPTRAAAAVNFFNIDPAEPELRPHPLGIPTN
`CN1CCC[C@@H]1Cc1cn(S(=O)(=O)c2ccccc2)c2ccccc12` yielded a Ki of 0.3 nM.

The molecule `O=S(=O)(c1ccccc1)n1cc(C[C@@H]2CCCN2)c2ccccc21` yielded an inhibitory constant (Ki) of 46 nM.

Molecule `O=S(=O)(c1ccccc1)n1cc(C[C@H]2CCCN2)c2ccccc21` had an inhibition constant Ki of 7.8 nM.

`CN1CCC[C@@H]1Cn1cc(Cc2ccccc2)c2ccccc21` came in with an inhibition constant (Ki) of 9.9 nM.

Molecule `CN1CCC[C@H]1Cc1cn(S(=O)(=O)c2ccccc2)c2ccccc12` registered an inhibitory constant (Ki) of 1.7 nM.

For the molecule `CN1CCC[C@H]1Cn1cc(Cc2ccccc2)c2ccccc21`, the Ki turned out to be 29 nM.

With `c1ccc2c(C[C@@H]3CCCN3)c[nH]c2c1`, the Ki was 2400 nM.

As to `CN1CCC[C@@H]1Cc1c[nH]c2ccccc12`, the inhibition constant Ki is 640 nM.

The molecule `c1ccc2c(C[C@H]3CCCN3)c[nH]c2c1` had a Ki of 60 nM.

Molecule `CN1CCC[C@H]1Cc1c[nH]c2ccccc12` yielded an inhibitory constant (Ki) of 9.1 nM.

`CN(C)CCc1cn(S(=O)(=O)c2ccccc2)c2ccccc12`: the affinity corresponds to a Ki of 4 nM.

The term Ki denotes the equilibrium dissociation constant of an inhibitor or competing ligand from its target. A lower Ki goes with tighter binding.

For the origin of these results see ChEMBL document CHEMBL1139582, “Interaction of chiral MS-245 analogs at h5-HT6 receptors” (Bioorg Med Chem Lett, 2005).
